Results published in ChEMBL document CHEMBL4732107, “Synthesis and anticancer activity evaluation of naphthalene-substituted triazole spirodienones” (Eur J Med Chem, 2021).
Activity calls are given as the source filed them. The calls are words filed in the database; no cut-off is given here.

Legend:
MDA-MB-231 [1] = experiment: Induction of apoptosis in human MDA-MB-231 cells assessed as early apoptotic cells at 0.1 uM measured after 24 hrs by annexin V-FITC/propidium iodide staining based flow cytometry (reference value: 1.49%); assay type: functional
MDA-MB-231 [2] = experiment: Induction of apoptosis in human MDA-MB-231 cells assessed as necrotic cells at 0.1 uM measured after 24 hrs by annexin V-FITC/propidium iodide staining based flow cytometry (reference value: 4.74%); assay type: functional
MDA-MB-231 [3] = experiment: Induction of apoptosis in human MDA-MB-231 cells assessed as early apoptotic cells at 1 uM measured after 24 hrs by annexin V-FITC/propidium iodide staining based flow cytometry (reference value: 1.49%); assay type: functional
[4] = Acute toxicity in Kunming mouse assessed as body weight loss at 40 mg/kg, ip administered as single dose; assay type: organism-based; details: in vivo
Procedure, shortened: (§1)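 Kunming mice in four groups (n = 8, half male, half female) got one intraperitoneal dose of 10, 20 or 40 mg/kg, or vehicle. Body weights were recorded daily after dosing. Eyes, skin and fur were checked for clinical signs. Mortality was recorded. Mice were dissected to look for ascites and to assess liver volume.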

[5] = Acute toxicity in Kunming mouse assessed as development of ascites at 40 mg/kg, ip administered as single dose; assay type: organism-based; details: in vivo; procedure, shortened: as §1
4T1 [6] = experiment: Antitumor activity against mouse 4T1 cells implanted in mouse assessed as reduction in tumor weight at 1 to 2 mg/kg, ip administered daily for 12 days; assay type: functional, organism-based; details: dose 1-2 mg/kg, time 12.0 day
Procedure, shortened: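 Mice bearing orthotopic 4T1 tumors were randomized into 4 groups (n = 6) once tumors reached about 100 mm2. Groups received vehicle, test compound at 1 or 2 mg/kg, or doxorubicin at 1 mg/kg, given i.p. every day. Body weight and tumor volume were recorded daily. Tumors were excised and weighed at the end, and inhibition was calculated against the saline control.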

4T1 [7] = experiment: Antitumor activity against mouse 4T1 cells implanted in mouse assessed as tumor growth inhibition at 2 mg/kg, ip administered daily for 12 days relative to control; assay type: functional; details: 4T1, ip, 288 h, time 12 day, read-out: TGI
Procedure, shortened: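 Orthotopic 4T1 tumor-bearing mice were randomized into four groups (n = 6) once tumors reached about 100 mm2. Groups received vehicle (saline), test compound at 1 or 2 mg/kg, or doxorubicin 1 mg/kg, all intraperitoneally every day. Tumor volume and body weight were measured daily. Inhibition ratio was computed against saline at study end, and tumors were weighed.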

4T1 [8] = experiment: Induction of apoptosis in mouse 4T1 cells implanted in mouse at 2 mg/kg, ip administered daily for 12 days measured post last dose by H and E staining based microscopic analysis; assay type: functional, organism-based; details: time 12.0 day
Procedure, shortened: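 Orthotopic 4T1-bearing mice (n = 6 per group) were dosed i.p. daily with vehicle, compound at 1 or 2 mg/kg, or doxorubicin at 1 mg/kg. At the end of treatment, tumors and major organs (liver, spleen) were harvested and photographed. Sections were H&E stained and examined by microscope.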

O=C1C=CC2(C=C1)OCC(=O)N2c1nc(-c2cccc3ccccc23)nn1-c1ccccc1
Activity (MDA-MB-231 [1]): 1.32% | Activity (MDA-MB-231 [2]): 5.16% | Activity (MDA-MB-231 [3]): 22.2% | Activity [4]: Toxic | Activity [5]: Toxic | Activity (4T1 [6]): Active | inhibition in vivo at 2 mg/kg (4T1 [7]): 38.8% | Activity (4T1 [8]): Active
